This is an account of results in PMC8162271 (Chemical Science, 2020).

The structures appear in SMILES notation.

One data set has as its target Cu(II)–Aβ42 (Homo sapiens, UniProt P05067). The data set is described as follows: Aβ42 aggregation inhibition experiments. The class given is biochemical. The settings on record: 24 h; for MW distribution of Aβ42 species by gel/Western blot: [Aβ42] 25 μM, [CuCl2] 25 μM, [flavonoid] 50 μM, pH 6.6, 37 °C; for morphology of Aβ42 aggregates by TEM: Cu(II)–Aβ42, [flavonoid] 50 μM. A general note: A western blot detects proteins with antibodies after separation by electrophoresis.

Data set [1] addresses Electrophorus electricus AChE (eeAChE) (Electrophorus electricus, UniProt O42275). The data set can be described thus: AChE activity assay. The format is biochemical. The settings on record: for IC50: AChE IC50, eeAChE, fluorometric assay; for inhibition of the activity of AChE: eeAChE, result in words.
The target of data set [2] is preformed metal-free Aβ42 aggregates (Homo sapiens, UniProt P05067). The data set can be described thus: Aβ42 disaggregation experiments. The class given is biochemical. The settings on record: preformed aggregates (24 h) then [flavonoid] 50 μM 24 h, pH 7.4. In outline: (§1)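 Aβ42 (25 μM), with or without metal ions, was pre-incubated for 24 h to form aggregates, then exposed to test compound for a further 24 h. Species sizes were analysed by gel/Western blot with anti-Aβ antibody 6E10. Band intensities were quantified as a ratio to the matching control (ISample/IControl). Morphology was examined by TEM.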
Chain of preformed metal-free Aβ42 aggregates (P05067 672-713): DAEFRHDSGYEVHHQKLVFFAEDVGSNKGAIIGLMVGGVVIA

Another data set concerns the target Zn(II)–Aβ42 (Homo sapiens, UniProt P05067). The data set is described as follows: Aβ42 aggregation inhibition experiments. The settings on record: 24 h; for MW distribution of Aβ42 species by gel/Western blot: [Aβ42] 25 μM, [ZnCl2] 25 μM, [flavonoid] 50 μM, pH 7.4, 37 °C; for morphology of Aβ42 aggregates by TEM: Zn(II)–Aβ42, [flavonoid] 50 μM. The class given is biochemical. Summed up:
(§2)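 Freshly prepared Aβ42 (25 μM), metal-free or with ZnCl2 (25 μM), incubated with test compound (50 μM) at pH 7.4, 37 °C, for 24 h with constant agitation. Species sizes were resolved by gel/Western blot probed with anti-Aβ antibody 6E10. Band intensities were quantified and normalized to the matching untreated control (ISample/IControl). Aggregate morphology was imaged by TEM.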

In a further data set the target is metal-free Aβ42 (Homo sapiens, UniProt P05067). The data set can be described thus: Aβ42 aggregation inhibition experiments. The class given is biochemical. The note with it: [Aβ42] 25 μM, [flavonoid] 50 μM, pH 7.4, 37 °C, 24 h. Summed up: as §2
Chain of metal-free Aβ42 (P05067 672-713): as above
A short description of data set [3]: Trolox equivalent antioxidant capacity. The settings on record: TEAC assay, result in words. In outline:
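Radical quenching was measured with the cationic radical of 2,2′-azino-bis(3-ethylbenzthiazoline-6-sulphonic acid) as substrate, in EtOH at 25 °C. Absorbance was read at 734 nm, and capacity is expressed relative to the vitamin E analog Trolox as Trolox equivalents.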

In data set [4] the target is preformed Cu(II)–Aβ42 aggregates (Homo sapiens, UniProt P05067). The data set can be described thus: Aβ42 disaggregation experiments. The class given is biochemical. In outline:
as §1

For data set [5], the target named is preformed Zn(II)–Aβ42 aggregates (Homo sapiens, UniProt P05067). The data set is described as follows: Aβ42 disaggregation experiments. The format is biochemical. Summed up:
as §1

The next data set in a line: Interaction with Cu. The class given is physicochemical. The settings on record: UV-Vis; indicative of oxidation. Summed up:
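UV-Vis absorption spectra of test compound (25 μM) recorded with CuCl2 at 0, 12.5, 25, 50 and 125 μM. Medium was 20 mM HEPES, pH 6.6, 150 mM NaCl, or EtOH for some compounds. Additional spectra were taken after adding 0.5, 1 and 2 equiv of CuCl2.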

Chain of Zn(II)–Aβ42 (P05067 672-713): as above
Chain of Cu(II)–Aβ42 (P05067 672-713): as above
Chain of preformed Cu(II)–Aβ42 aggregates (P05067 672-713): as above
Chain of Electrophorus electricus AChE (eeAChE) (O42275 24-633): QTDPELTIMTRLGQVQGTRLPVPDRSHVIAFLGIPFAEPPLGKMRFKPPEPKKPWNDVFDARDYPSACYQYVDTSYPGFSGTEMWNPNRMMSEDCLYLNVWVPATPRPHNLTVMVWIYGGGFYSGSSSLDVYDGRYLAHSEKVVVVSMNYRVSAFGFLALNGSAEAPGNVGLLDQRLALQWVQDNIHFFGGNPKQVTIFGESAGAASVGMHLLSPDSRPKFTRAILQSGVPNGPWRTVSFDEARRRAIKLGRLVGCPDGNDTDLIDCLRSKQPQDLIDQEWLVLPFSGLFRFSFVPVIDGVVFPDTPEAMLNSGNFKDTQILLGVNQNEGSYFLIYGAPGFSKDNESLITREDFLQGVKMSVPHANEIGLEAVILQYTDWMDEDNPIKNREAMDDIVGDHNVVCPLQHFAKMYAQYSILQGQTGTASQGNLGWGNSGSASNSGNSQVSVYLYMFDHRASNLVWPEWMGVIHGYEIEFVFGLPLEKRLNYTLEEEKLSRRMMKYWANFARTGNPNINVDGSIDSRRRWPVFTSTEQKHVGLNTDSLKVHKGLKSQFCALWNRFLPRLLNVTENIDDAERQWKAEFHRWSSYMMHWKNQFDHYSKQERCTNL
Chain of preformed Zn(II)–Aβ42 aggregates (P05067 672-713): as the sequence (P05067 672-713) above

The IC50 is the point on the concentration scale where inhibition reaches its midpoint. Low readings indicate greater potency in that assay, high ones weaker potency in that assay. Turning to `O=c1c(O)c(-c2ccccc2)oc2cccc(O)c12` [DHF, 3,5-dihydroxyflavone], the “MW distribution of Aβ42 species by gel/Western blot” value at Cu(II)–Aβ42 was “did not exhibit significant reactivity”; in data set [2], “did not exhibit notable reactivity”; on Zn(II)–Aβ42, “did not exhibit significant reactivity”; on metal-free Aβ42, “did not exhibit significant reactivity”. In data set [1], the IC50 is greater than 2000 nM.

For the compound `O=c1c(-c2ccccc2)coc2cccc(O)c12` [HIF, 5-hydroxyisoflavone], the “radical scavenging activity, compared to Trolox” value in data set [3] is “negligible”. For the same compound, the “MW distribution of Aβ42 species by gel/Western blot” value is recorded as “did not exhibit significant reactivity” on Cu(II)–Aβ42, “did not exhibit notable reactivity” in data set [2], “did not exhibit significant reactivity” on Zn(II)–Aβ42 and “did not exhibit significant reactivity” at metal-free Aβ42. Moreover, in [1], the “inhibition of the activity of AChE” value is “not inhibited”.

With `O=c1c(-c2ccccc2)coc2cc(O)cc(O)c12` [DHIF, 5,7-dihydroxyisoflavone], in data set [3], the “radical scavenging activity, compared to Trolox” value is reported as “negligible”. The “MW distribution of Aβ42 species by gel/Western blot” value at Cu(II)–Aβ42 was “did not exhibit significant reactivity”; in [2], “did not exhibit notable reactivity”; at Zn(II)–Aβ42 it was “did not exhibit significant reactivity”; at metal-free Aβ42 it was “did not exhibit significant reactivity”.

In the case of `O=c1c(O)c(-c2ccccc2)oc2cc(O)cc(O)c12` [Gal, galangin], the “morphology of Aβ42 aggregates by TEM” value on Cu(II)–Aβ42 is listed as “did not significantly alter the morphologies”; on Zn(II)–Aβ42 it was “fibrillar aggregates similar to those from the compound-free Zn(II)–Aβ42 sample”. Moreover, the “MW distribution of Aβ42 species by gel/Western blot” value at Cu(II)–Aβ42 is on record as “did not exhibit significant reactivity”; in data set [2], “did not exhibit notable reactivity”; at Zn(II)–Aβ42 it was “did not exhibit significant reactivity”; at metal-free Aβ42, “did not exhibit significant reactivity”.

For `O=c1cc(-c2ccc(O)c(O)c2)oc2cc(O)cc(O)c12` [Lut, luteolin], the “morphology of Aβ42 aggregates by TEM” value on Cu(II)–Aβ42 was “decreased the degree of branching in the fibrils”; at Zn(II)–Aβ42, “thinner chopped fibrils”. For the same compound, the “MW distribution of Aβ42 species by gel/Western blot” value at Cu(II)–Aβ42 is listed as “increased the signal in the range of ca. 7–50 kDa”; in data set [2] it was “did not impact”; on Zn(II)–Aβ42, “altered the aggregation of Zn(II)–Aβ42, resulting in diverse MW distributions from ca. 15 to 50 kDa”; at metal-free Aβ42, “minor change”. For the same compound, the “morphology of preformed aggregates by TEM” value in data set [4] was “a mixture of amorphous aggregates and thinner chopped fibrils”.

As for `O=c1c(-c2ccc(O)c(O)c2)coc2cc(O)cc(O)c12` [Oro, orobol], the “morphology of Aβ42 aggregates by TEM” value on Cu(II)–Aβ42 is “thinner and shorter aggregates”; at Zn(II)–Aβ42, “thinner chopped fibrils”. Besides, the “MW distribution of Aβ42 species by gel/Western blot” value is “significantly decreased the band intensity of the entire range (7–270 kDa)” on Cu(II)–Aβ42; “very mildly varied the MW distribution” in [2]; “altered the aggregation of Zn(II)–Aβ42, resulting in diverse MW distributions from ca. 15 to 50 kDa” on Zn(II)–Aβ42; “minor change” on metal-free Aβ42. Moreover, the “morphology of preformed aggregates by TEM” value in [5] is “shorter fibrils”; in [4] it was “a mixture of amorphous aggregates and thinner chopped fibrils”.

For `O=c1cc(-c2ccc(O)cc2)oc2cc(O)cc(O)c12` [Api, Apigenin], the “radical scavenging activity, compared to Trolox” value in data set [3] is “negligible”. For the same compound, the “MW distribution of Aβ42 species by gel/Western blot” value is reported as “did not exhibit significant reactivity” on Cu(II)–Aβ42, “did not exhibit notable reactivity” in [2], “did not exhibit significant reactivity” on Zn(II)–Aβ42 and “did not exhibit significant reactivity” on metal-free Aβ42. Besides, in data set [1], the “inhibition of the activity of AChE” value is reported as “not inhibited”.

For the compound `O=c1cc(-c2ccccc2)oc2cccc(O)c12` [HF, 5-hydroxyflavone], the “radical scavenging activity, compared to Trolox” value in [3] is “negligible”. Moreover, the “morphology of Aβ42 aggregates by TEM” value is “did not significantly alter the morphologies” at Cu(II)–Aβ42 and “fibrillar aggregates similar to those from the compound-free Zn(II)–Aβ42 sample” on Zn(II)–Aβ42. Also, the “MW distribution of Aβ42 species by gel/Western blot” value at Cu(II)–Aβ42 is recorded as “did not exhibit significant reactivity”; in data set [2] it was “did not exhibit notable reactivity”; on Zn(II)–Aβ42, “did not exhibit significant reactivity”; on metal-free Aβ42, “did not exhibit significant reactivity”. In addition, in data set [1], the IC50 is greater than 2000 nM. The “inhibition of the activity of AChE” value in data set [1] is given as “not inhibited”.

For the compound `O=c1cc(-c2ccccc2)oc2cc(O)cc(O)c12` [Chr, chrysin], the “radical scavenging activity, compared to Trolox” value in [3] is “negligible”. For the same compound, the “MW distribution of Aβ42 species by gel/Western blot” value is given as “did not exhibit significant reactivity” at Cu(II)–Aβ42, “did not exhibit notable reactivity” in data set [2], “did not exhibit significant reactivity” at Zn(II)–Aβ42 and “did not exhibit significant reactivity” at metal-free Aβ42. Further, the “inhibition of the activity of AChE” value in data set [1] is reported as “not inhibited”.

On to `O=c1c(O)c(-c2ccc(O)c(O)c2)oc2cc(O)cc(O)c12` [Que, Quercetin], for which the “morphology of Aβ42 aggregates by TEM” value at Cu(II)–Aβ42 is “significantly shorter fibrillar aggregates”; at Zn(II)–Aβ42 it was “thinner chopped fibrils”. Besides, the “MW distribution of Aβ42 species by gel/Western blot” value at Cu(II)–Aβ42 is recorded as “increased the smearing band intensity at ca. 7–270 kDa”; in [2] it was “very mildly varied the MW distribution”; on Zn(II)–Aβ42 it was “altered the aggregation of Zn(II)–Aβ42, resulting in diverse MW distributions from ca. 15 to 50 kDa”; on metal-free Aβ42, “minor change”. The “morphology of preformed aggregates by TEM” value in [5] was “shorter fibrils”; in data set [4] it was “a mixture of amorphous aggregates and thinner chopped fibrils”. In the data set “Interaction with Cu”, the “absorption band at ca. 400–440 nm at greater Cu(II) concentrations” value is “diminished”.

`O=c1c(-c2ccc(O)cc2)coc2cc(O)cc(O)c12` [Gen, genistein]: the “MW distribution of Aβ42 species by gel/Western blot” value at Cu(II)–Aβ42 is “did not exhibit significant reactivity”; in data set [2], “did not exhibit notable reactivity”; on Zn(II)–Aβ42, “did not exhibit significant reactivity”; on metal-free Aβ42 it was “did not exhibit significant reactivity”.

For the compound `O=c1c(O)c(-c2ccc(O)cc2)oc2cc(O)cc(O)c12` [Kae, kaempferol], the “morphology of Aβ42 aggregates by TEM” value is listed as “amorphous assemblies distinct from native Aβ42 fibrils” at Cu(II)–Aβ42 and “fibrillar aggregates similar to those from the compound-free Zn(II)–Aβ42 sample” on Zn(II)–Aβ42. The “MW distribution of Aβ42 species by gel/Western blot” value is “increased the signal in the range of ca. 7–50 kDa” on Cu(II)–Aβ42, “did not impact” in [2], “did not significantly influence” at Zn(II)–Aβ42 and “did not significantly influence” on metal-free Aβ42. For the same compound, in data set [4], the “morphology of preformed aggregates by TEM” value was “a mixture of amorphous aggregates and thinner chopped fibrils”. For the same compound, the “absorption band at ca. 400–440 nm at greater Cu(II) concentrations” value in “Interaction with Cu” is “diminished”.
